Source: ChEMBL document CHEMBL2412952, “2-Substituted 4-hydroxybutanamides as potential inhibitors of γ-aminobutyric acid transporters mGAT1-mGAT4: synthesis and biological evaluation” (Bioorg Med Chem, 2013)
Activity calls are given as the source filed them.

How the values were obtained:
Mus musculus [1] = test: Neurotoxicity in albino Swiss CD-1 mouse assessed as motor impairment at 30 mg/kg, ip after 30 mins by rotarod test; format: toxicity, organism-based; parameters: dose 30 mg/kg, route intraperitoneal; settings: in vivo, 0.5 h
How it was run: (§1)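 CD-1 mice trained 3 days on a 2 cm rotarod at 18 rpm, then tested ≥24 h later, 30 min after ip dosing, at 6, 18 and 24 rpm. Failure to stay on for 1 min counted as impairment (fallers/tested; Fisher's exact); mean time on rod also recorded (ANOVA/Dunnett); 8 mice per group.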

Mus musculus [2] = test: Analgesic activity in albino Swiss CD-1 mouse assessed as reduction in formalin-induced inflammatory pain at 15 mg/kg, ip administered 30 mins prior to formalin challenge measured up to 5 mins relative to control; format: functional; parameters: scale not given: the % may be the effect or the level left
How it was run: (§2)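 Male CD-1 mice, 18–25 g, 6–12 per dose; compound suspended in 0.5% methylcellulose, given ip 30 min before 20 µl of 5% formalin intraplantar into right hind paw. Time spent licking the injected paw scored blind at 0–5 min and 15–30 min. Reduction versus vehicle-treated mice; ED50 by log-probit; mean ± SEM, ANOVA/Dunnett or t-test.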

Mus musculus [3] = test: Neurotoxicity in albino Swiss CD-1 mouse assessed as mean time spent on the rotarod with 6 rpm at 30 mg/kg, ip after 30 mins by rotarod test (reference value: 60.0 +/- 0.0 seconds); format: toxicity, organism-based; parameters: dose 30 mg/kg, route intraperitoneal; settings: in vivo, 0.5 h; how it was run: as §1
Mus musculus [4] = test: Analgesic effect in albino Swiss CD-1 mouse assessed as inhibition of acetic acid-induced writhing at 30 mg/kg, ip administered 30 mins prior to acetic acid challenge measured for 30 mins relative to control; format: functional; parameters: scale not given: the % may be the effect or the level left; settings: route intraperitoneal
How it was run: (§3)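 Male CD-1 mice (18–25 g), habituated 30 min in beakers, dosed ip (0.5% methylcellulose, 10 ml/kg) 30 min before ip 0.9% acetic acid in saline (10 ml/kg). Writhes counted for 30 min by blinded observers. Effect is % reduction versus vehicle group; ED50 by log-probit; mean ± SEM.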

Mus musculus [5] = test: Antinociceptive activity against formalin-induced inflammatory pain in albino Swiss CD-1 mouse assessed as duration of licking response at 15 mg/kg, ip administered 30 mins prior to formalin challenge measured up to 5 mins (reference value: 55.4 +/- 6.6 seconds); format: functional; settings: route intraperitoneal; how it was run: as §2
Mus musculus [6] = test: Analgesic activity in albino Swiss CD-1 mouse assessed as reduction in formalin-induced inflammatory pain at 7.5 mg/kg, ip administered 30 mins prior to formalin challenge measured for 15 to 30 mins relative to control; format: functional; parameters: scale not given: the % may be the effect or the level left; settings: route intraperitoneal; how it was run: as §2
[7] = target: T1, Sodium- and chloride-dependent GABA transporter 1 (Mus musculus, UniProt P31648); test: Binding affinity to mouse GAT1 stably transfected in HEK293 cells by NO-711 binding assay; format: cell-based
[8] = target: T1, Sodium- and chloride-dependent GABA transporter 1; test: Inhibition of mouse GAT1-mediated [3H]GABA uptake stably transfected in HEK293 cells; format: cell-based
Mus musculus [9] = test: Analgesic activity in albino Swiss CD-1 mouse assessed as reduction in formalin-induced inflammatory pain at 30 mg/kg, ip administered 30 mins prior to formalin challenge measured for 15 to 30 mins relative to control; format: functional; parameters: scale not given: the % may be the effect or the level left; settings: route intraperitoneal; how it was run: as §2
[10] = Inhibition of mouse GAT4-mediated [3H]GABA uptake stably transfected in HEK293 cells; format: cell-based
Mus musculus [11] = test: Analgesic activity in albino Swiss CD-1 mouse assessed as reduction in formalin-induced inflammatory pain at 30 mg/kg, ip administered 30 mins prior to formalin challenge measured up to 5 mins relative to control; format: functional; parameters: scale not given: the % may be the effect or the level left; how it was run: as §2
Mus musculus [12] = test: Antinociceptive activity against formalin-induced inflammatory pain in albino Swiss CD-1 mouse assessed as duration of licking response at 30 mg/kg, ip administered 30 mins prior to formalin challenge measured for 15 to 30 mins (reference value: 111.6 +/- 17.1 seconds); format: functional; settings: route intraperitoneal; how it was run: as §2
Mus musculus [13] = test: Analgesic activity in ip dosed albino Swiss CD-1 mouse assessed as reduction in formalin-induced inflammatory pain administered 30 mins prior to formalin challenge measured for 15 to 30 mins; format: functional; settings: albino Swiss CD-1, ip; how it was run: as §2
Mus musculus [14] = test: Analgesic activity in ip dosed albino Swiss CD-1 mouse assessed as reduction in formalin-induced inflammatory pain administered 30 mins prior to formalin challenge measured up to 5 mins; format: functional; settings: albino Swiss CD-1, ip; how it was run: as §2
Mus musculus [15] = test: Antinociceptive activity against formalin-induced inflammatory pain in albino Swiss CD-1 mouse assessed as duration of licking response at 7.5 mg/kg, ip administered 30 mins prior to formalin challenge measured up to 5 mins (reference value: 55.4 +/- 6.6 seconds); format: functional; settings: route intraperitoneal; how it was run: as §2
Mus musculus [16] = test: Neurotoxicity in albino Swiss CD-1 mouse assessed as mean time spent on the rotarod with 24 rpm at 30 mg/kg, ip after 30 mins by rotarod test (reference value: 60.0 +/- 0.0 seconds); format: toxicity, organism-based; parameters: dose 30 mg/kg, route intraperitoneal; settings: in vivo, 0.5 h; how it was run: as §1
Mus musculus [17] = test: Neurotoxicity in albino Swiss CD-1 mouse assessed as mean time spent on the rotarod with 18 rpm at 30 mg/kg, ip after 30 mins by rotarod test (reference value: 60.0 +/- 0.0 seconds); format: toxicity, organism-based; parameters: dose 30 mg/kg, route intraperitoneal; settings: in vivo, 0.5 h; how it was run: as §1
Mus musculus [18] = test: Antinociceptive activity against formalin-induced inflammatory pain in albino Swiss CD-1 mouse assessed as duration of licking response at 30 mg/kg, ip administered 30 mins prior to formalin challenge measured up to 5 mins (reference value: 55.4 +/- 6.6 seconds); format: functional; settings: route intraperitoneal; how it was run: as §2
Mus musculus [19] = test: Antinociceptive activity against formalin-induced inflammatory pain in albino Swiss CD-1 mouse assessed as duration of licking response at 7.5 mg/kg, ip administered 30 mins prior to formalin challenge measured for 15 to 30 mins (reference value: 111.6 +/- 17.1 seconds); format: functional; settings: route intraperitoneal; how it was run: as §2
Mus musculus [20] = test: Antinociceptive activity against formalin-induced inflammatory pain in albino Swiss CD-1 mouse assessed as duration of licking response at 15 mg/kg, ip administered 30 mins prior to formalin challenge measured for 15 to 30 mins (reference value: 111.6 +/- 17.1 seconds); format: functional; settings: route intraperitoneal; how it was run: as §2
Mus musculus [21] = test: Analgesic activity in albino Swiss CD-1 mouse assessed as reduction in formalin-induced inflammatory pain at 15 mg/kg, ip administered 30 mins prior to formalin challenge measured for 15 to 30 mins relative to control; format: functional; parameters: scale not given: the % may be the effect or the level left; settings: route intraperitoneal; how it was run: as §2
Mus musculus [22] = test: Analgesic activity in albino Swiss CD-1 mouse assessed as reduction in formalin-induced inflammatory pain at 7.5 mg/kg, ip administered 30 mins prior to formalin challenge measured up to 5 mins relative to control; format: functional; parameters: scale not given: the % may be the effect or the level left; how it was run: as §2
Mus musculus [23] = test: Antinociceptive activity in albino Swiss CD-1 mouse assessed as prolongation of latency time at 30 mg/kg, ip administered 30 mins prior to test by hot plate test; format: functional, organism-based; parameters: dose 30 mg/kg
How it was run: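 Male CD-1 mice given compound ip in 0.5% methylcellulose 30 min before placement on a plate held at 55–56 °C. Latency to hind-paw licking or jumping timed, 30 s cut-off. Compared with vehicle by ANOVA.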

Mus musculus [24] = test: Analgesic effect in ip dosed albino Swiss CD-1 mouse assessed as inhibition of acetic acid-induced writhing administered 30 mins prior to acetic acid challenge measured for 30 mins; format: functional; settings: albino Swiss CD-1, ip; how it was run: as §3
Mus musculus [25] = test: Analgesic effect in albino Swiss CD-1 mouse assessed as inhibition of acetic acid-induced writhing at 15 mg/kg, ip administered 30 mins prior to acetic acid challenge measured for 30 mins relative to control; format: functional; parameters: scale not given: the % may be the effect or the level left; settings: route intraperitoneal; how it was run: as §3
Mus musculus [26] = test: Antinociceptive activity against formalin-induced inflammatory pain in albino Swiss CD-1 mouse assessed as duration of licking response at 30 mg/kg, ip administered 30 mins prior to formalin challenge measured up to 5 mins (reference value: 34.8 +/- 9.4 seconds); format: functional; settings: route intraperitoneal; how it was run: as §2
Mus musculus [27] = test: Antinociceptive activity against formalin-induced inflammatory pain in albino Swiss CD-1 mouse assessed as duration of licking response at 30 mg/kg, ip administered 30 mins prior to formalin challenge measured for 15 to 30 mins (reference value: 78.8 +/- 15.9 seconds); format: functional; settings: route intraperitoneal; how it was run: as §2
Mus musculus [28] = test: Analgesic effect in albino Swiss CD-1 mouse assessed as inhibition of acetic acid-induced writhing at 7.5 mg/kg, ip administered 30 mins prior to acetic acid challenge measured for 30 mins relative to control; format: functional; parameters: scale not given: the % may be the effect or the level left; settings: route intraperitoneal; how it was run: as §3
Mus musculus [29] = test: Analgesic effect in albino Swiss CD-1 mouse assessed as inhibition of acetic acid-induced writhing at 3.75 mg/kg, ip administered 30 mins prior to acetic acid challenge measured for 30 mins relative to control; format: functional; parameters: scale not given: the % may be the effect or the level left; settings: route intraperitoneal; how it was run: as §3
Mus musculus [30] = test: Analgesic effect in albino Swiss CD-1 mouse assessed as inhibition of acetic acid-induced writhing at 20 mg/kg, ip administered 30 mins prior to acetic acid challenge measured for 30 mins relative to control; format: functional; parameters: scale not given: the % may be the effect or the level left; settings: route intraperitoneal; how it was run: as §3

## O=C(NCc1ccccc1)C(CCO)N1CCC(=C(c2ccccc2)c2ccccc2)CC1 (centres undefined)
Mus musculus [1]
  Activity: Non-toxic
Mus musculus [2]; route intraperitoneal
  Activity: 44%
Mus musculus [3]
  Time: 60 s
Mus musculus [4]
  Activity: 29.8%
Mus musculus [5]
  Time: 31 s
Mus musculus [6]
  Activity: 32.7%
[7]
  Ki: 9.12 µM
[8]
  IC50: 14.8 µM
Mus musculus [9]
  Activity: 85.4%
[10]
  IC50: 33.1 µM
Mus musculus [11]; route intraperitoneal
  Activity: 50%
Mus musculus [12]
  Time: 16.3 s
Mus musculus [13]
  ED50: 11.1 mg/kg
Mus musculus [14]
  ED50: 27.1 mg/kg
Mus musculus [15]
  Time: 39 s
Mus musculus [16]
  Time: 60 s
Mus musculus [17]
  Time: 60 s
Mus musculus [18]
  Time: 27.7 s
Mus musculus [19]
  Time: 75.1 s
Mus musculus [20]
  Time: 39.6 s
Mus musculus [21]
  Activity: 64.5%
Mus musculus [22]; route intraperitoneal
  Activity: 29.6%
Mus musculus [23]
  Activity: inactive

## COc1ccc(C(OCCN2CCC[C@H](C(=O)O)C2)(c2ccc(OC)cc2)c2ccc(OC)cc2)cc1
Mus musculus [3]
  Time: 59.6 s
Mus musculus [9]
  Activity: 39.5%
Mus musculus [24]
  ED50: 7.1 mg/kg
Mus musculus [11]
  Activity: inactive
Mus musculus [25]
  Activity: 70.5%
Mus musculus [16]
  Time: 59 s
Mus musculus [26]
  Time: 35.6 s
Mus musculus [17]
  Time: 56.3 s
Mus musculus [27]
  Time: 47.7 s
Mus musculus [28]
  Activity: 62.7%
Mus musculus [29]
  Activity: 23.3%
Mus musculus [23]
  Activity: inactive

## O=C(NCc1ccc(F)cc1)C(CCO)N1CCC(=C(c2ccccc2)c2ccccc2)CC1 (centres undefined)
Mus musculus [1]
  Activity: Non-toxic
Mus musculus [2]
  Activity: inactive
Mus musculus [3]
  Time: 60 s
Mus musculus [4]
  Activity: 79.4%
Mus musculus [5]
  Time: 50.4 s
Mus musculus [6]
  Activity: 72.3%
[7]
  Ki: 11.5 µM
[8]
  IC50: 9.77 µM
Mus musculus [9]
  Activity: 78.5%
Mus musculus [24]
  ED50: 18.1 mg/kg
[10]
  IC50: 26.3 µM
Mus musculus [11]
  Activity: inactive
Mus musculus [12]
  Time: 24 s
Mus musculus [30]
  Activity: 69.9%
Mus musculus [25]
  Activity: 28.9%
Mus musculus [15]
  Time: 59.9 s
Mus musculus [16]
  Time: 60 s
Mus musculus [17]
  Time: 60 s
Mus musculus [18]
  Time: 58.1 s
Mus musculus [19]
  Time: 30.9 s
Mus musculus [20]
  Time: 17.8 s
Mus musculus [21]
  Activity: 84.1%
Mus musculus [22]
  Activity: inactive
Mus musculus [23]
  Activity: inactive
